The values below come from ChEMBL document CHEMBL3588772, “Synthesis, anti-mycobacterial activity and DNA sequence-selectivity of a library of biaryl-motifs containing polyamides” (Bioorg Med Chem, 2015).

A word on the MIC: it is the lowest concentration that inhibits growth of the organism. A lower MIC goes with a more susceptible organism.

For the experiment, the system named is Mycobacterium tuberculosis. Nature of the experiment: Antimycobacterial activity against Mycobacterium bovis BCG after 7 days. It counts as functional. The settings on record: variant bovis BCG, 168 h. The gist of the method:
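HT-SPOTi agar growth inhibition in 96-well format. Serially diluted DMSO solutions were mixed into Middlebrook 7H10 agar (kept at 55 °C) with 0.05% glycerol and 10% OADC. Controls were DMSO-only wells and isoniazid. Each well received 2×10³ CFU of culture (pre-grown rolling at 2 rpm or standing, 37 °C). Plates ran 7 days at 37 °C. MIC = lowest concentration with no visible growth.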

Molecules are shown by their SMILES. In brackets after ≈: the same amount, converted by molar mass.

`CC(=O)Nc1ccc(-c2csc(C(=O)Nc3cc(C(=O)Nc4cc(C(=O)NCCCN(C)C)n(C)c4)n(C)c3)c2)cc1` showed an MIC of 125 µg/mL (≈ 212 µM).

The molecule `CC(=O)Nc1ccc(-c2ccc(C(=O)Nc3cc(C(=O)Nc4cc(C(=O)NCCCN(C)C)n(C)c4)n(C)c3)o2)cc1` displayed an MIC of 125 µg/mL (≈ 218 µM).

For the molecule `CC(=O)Nc1cccc(-c2ccc(C(=O)Nc3cc(C(=O)Nc4cc(C(=O)NCCCN(C)C)n(C)c4)n(C)c3)o2)c1`, it took 125 µg/mL (≈ 218 µM) to inhibit growth (MIC).

Regarding `CC(=O)Nc1ccc(-c2cc(C(=O)Nc3cc(C(=O)Nc4cc(C(=O)NCCCN(C)C)n(C)c4)n(C)c3)n(C)c2)cc1`, the lowest concentration to inhibit growth (MIC) was 125 µg/mL (≈ 213 µM).

In turn, `Cc1nc(-c2ccsc2)sc1C(=O)Nc1cc(C(=O)Nc2cc(C(=O)NCCCN(C)C)n(C)c2)n(C)c1` yielded a minimal inhibitory concentration (MIC) of 125 µg/mL (≈ 226 µM).

Consider `Cc1nc(-c2cnn(C)c2)sc1C(=O)Nc1cc(C(=O)Nc2cc(C(=O)NCCCN(C)C)n(C)c2)n(C)c1`, for which 62.5 µg/mL (≈ 113 µM) was the least that counted as inhibitory (MIC).

On to `NNC(=O)c1ccncc1` [ISONIAZID], for which the MIC turned out to be 0.05 µg/mL (≈ 0.365 µM).

For the molecule `CO[C@H]1/C=C/O[C@@]2(C)Oc3c(C)c(O)c4c(O)c(c(/C=N/N5CCN(C)CC5)c(O)c4c3C2=O)NC(=O)/C(C)=C\C=C\[C@H](C)[C@H](O)[C@@H](C)[C@@H](O)[C@@H](C)[C@H](OC(C)=O)[C@@H]1C` [RIFAMPIN], the minimum inhibitory concentration (MIC) was found to be 0.05 µg/mL (≈ 0.0608 µM).

`Cn1cc(NC(=O)c2cc(NC(=O)c3cc(NC=O)cn3C)cn2C)cc1C(=O)NCCC(=N)N` [STALLIMYCIN] showed an MIC of 1.95 µg/mL (≈ 4.05 µM).
